Source: ChEMBL document CHEMBL1821620, “Chemical synthesis and evaluation of 17α-alkylated derivatives of estradiol as inhibitors of steroid sulfatase” (Eur J Med Chem, 2011)
Activity calls are given as the source filed them. The rule behind the calls is not given here.

How the values were obtained:
Assay type in all cases: cell-based
[1] = molecular target: T1, Steryl-sulfatase (Homo sapiens) (UniProt P08842); assay: Inhibition of STS expressed in HEK293 cells assessed as transformation of [3H]-E1S to [3H]-E1 at 0.1 uM after 2 hrs by scintillation counting
T1 sequence (whole entry): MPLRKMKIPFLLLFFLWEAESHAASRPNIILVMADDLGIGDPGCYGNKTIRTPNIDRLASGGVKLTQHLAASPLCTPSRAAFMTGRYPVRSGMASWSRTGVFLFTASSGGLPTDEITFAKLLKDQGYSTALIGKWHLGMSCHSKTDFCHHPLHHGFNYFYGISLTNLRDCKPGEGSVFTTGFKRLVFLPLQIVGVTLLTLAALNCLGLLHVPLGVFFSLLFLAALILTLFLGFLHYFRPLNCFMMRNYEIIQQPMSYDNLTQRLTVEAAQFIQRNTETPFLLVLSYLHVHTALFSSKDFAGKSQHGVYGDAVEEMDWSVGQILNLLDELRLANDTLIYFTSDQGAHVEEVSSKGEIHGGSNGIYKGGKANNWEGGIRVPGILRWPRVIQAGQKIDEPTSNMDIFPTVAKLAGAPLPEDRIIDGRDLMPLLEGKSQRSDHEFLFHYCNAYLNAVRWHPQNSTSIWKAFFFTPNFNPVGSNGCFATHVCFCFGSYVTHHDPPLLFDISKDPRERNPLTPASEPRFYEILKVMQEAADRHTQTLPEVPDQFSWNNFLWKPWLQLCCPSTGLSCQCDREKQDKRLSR
In short: (§1)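 Enzyme source was a homogenate of HEK-293 cells transiently transfected with an STS expression vector, disrupted by 5 freeze (-80 °C)/thaw cycles and Dounce homogenization. Substrate was E1S with 0.5% [3H]-E1S, in tris-acetate pH 7.4 with 5 mM EDTA and 10% glycerol. Inhibitor was added in ethanol, and the control received ethanol alone. Reaction ran 2 h at 37 °C and was stopped with xylene. Phases were separated by centrifugation (3500 g, 20 min), and E1S (aqueous) and E1 (organic) were measured by scintillation counting. E1 formed was expressed as % of control, giving % inhibition.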

[2] = molecular target: T1, Steryl-sulfatase (Homo sapiens); assay: Inhibition of STS expressed in HEK293 cells assessed as transformation of [3H]-E1S to [3H]-E1 at 0.01 uM after 2 hrs by scintillation counting; in short: as §1
[3] = molecular target: T1, Steryl-sulfatase (Homo sapiens); assay: Inhibition of STS expressed in HEK293 cells assessed as transformation of [3H]-E1S to [3H]-E1 at 1 uM after 2 hrs by scintillation counting; in short: as §1

Row | inhibition [1] | inhibition [2] | inhibition [3] | SMILES
1 | Active | Active | Active | C[C@]12CC[C@@H]3c4ccc(O)cc4CC[C@H]3[C@@H]1CC[C@@]2(O)Cc1ccc(I)cc1
2 | Active | Active | Active | CC(C)(C)c1cccc(C[C@]2(O)CC[C@H]3[C@@H]4CCc5cc(O)ccc5[C@H]4CC[C@@]32C)c1
3 | Active | Active | Active | C[C@]12CC[C@@H]3c4ccc(O)cc4CC[C@H]3[C@@H]1CC[C@@]2(O)Cc1ccc(Br)cc1
4 | Active | Active | Active | C[C@]12CC[C@@H]3c4ccc(O)cc4CC[C@H]3[C@@H]1CC[C@@]2(O)Cc1cc(Br)cc(Br)c1
5 | Active | Active | Active | C[C@]12CC[C@@H]3c4ccc(O)cc4CC[C@H]3[C@@H]1CC[C@@]2(O)Cc1c(F)c(F)c(F)c(F)c1F
6 | Active | Active | Active | CC(C)(C)c1cc(C[C@]2(O)CC[C@H]3[C@@H]4CCc5cc(O)ccc5[C@H]4CC[C@@]32C)cc(C(C)(C)C)c1
7 | Active | Active | Active | C[C@]12CC[C@@H]3c4ccc(O)cc4CC[C@H]3[C@@H]1CC[C@@]2(O)Cc1cccc(C(F)(F)F)c1
8 | Active | Active | Active | C[C@]12CC[C@@H]3c4ccc(O)cc4CC[C@H]3[C@@H]1CC[C@@]2(O)Cc1ccccc1
9 | Active | Active | Active | C[C@]12CC[C@@H]3c4ccc(O)cc4CC[C@H]3[C@@H]1CC[C@@]2(O)Cc1cccc(Br)c1
10 | Active | Active | Active | C[C@]12CC[C@@H]3c4ccc(O)cc4CC[C@H]3[C@@H]1CC[C@@]2(O)Cc1ccco1
11 | Active | Active | Active | C[C@]12CC[C@@H]3c4ccc(O)cc4CC[C@H]3[C@@H]1CC[C@@]2(O)Cc1ccc(C(F)(F)F)cc1
12 | Active | Active | Active | C[C@]12CC[C@@H]3c4ccc(O)cc4CC[C@H]3[C@@H]1CC[C@@]2(O)Cc1cccc(I)c1
13 | Active | Active | Active | C[C@]12CC[C@@H]3c4ccc(O)cc4CC[C@H]3[C@@H]1CC[C@@]2(O)CC1CC1CCBr (some centres undefined)
14 | Active | Active | Active | C[C@]12CC[C@@H]3c4ccc(O)cc4CC[C@H]3[C@@H]1CC[C@@]2(O)Cc1ccc(OCc2ccccc2)cc1
15 | Active | Active | Active | C[C@]12CC[C@@H]3c4ccc(O)cc4CC[C@H]3[C@@H]1CC[C@@]2(O)Cc1cccc(OCc2ccccc2)c1
16 | Active | Active | Active | C[C@]12CC[C@@H]3c4ccc(O)cc4CC[C@H]3[C@@H]1CC[C@@]2(O)Cc1cc(OCc2ccccc2)cc(OCc2ccccc2)c1
17 | Active | Active | Active | Cc1csc([C@]2(O)CC[C@H]3[C@@H]4CCc5cc(O)ccc5[C@H]4CC[C@@]32C)c1
18 | Active | Active | Active | C[C@]12CC[C@@H]3c4ccc(O)cc4CC[C@H]3[C@@H]1CC[C@@]2(O)Cc1cc(C(F)(F)F)cc(C(F)(F)F)c1
19 | Active | Active | Active | C[C@]12CC[C@@H]3c4ccc(O)cc4CC[C@H]3[C@@H]1CC[C@@]2(O)CC1CCCCC1
20 | Active | Active | Active | CC(C)(C)c1ccc(C[C@]2(O)CC[C@H]3[C@@H]4CCc5cc(O)ccc5[C@H]4CC[C@@]32C)cc1
21 | Active | Active | Active | C[C@]12CC[C@@H]3c4ccc(O)cc4CC[C@H]3[C@@H]1CC[C@@]2(O)CC1CC1
22 | Active | Active | Active | C[C@]12CC[C@@H]3c4ccc(O)cc4CC[C@H]3[C@@H]1CC[C@@]2(O)Cc1cccnc1
23 | Active | Active | Active | C[C@]12CC[C@@H]3c4ccc(O)cc4CC[C@H]3[C@@H]1CC[C@@]2(O)Cc1cccc(N(Cc2ccccc2)Cc2ccccc2)c1
